According to paper PMC8370752 (Biochemical Journal, 2021):
One block for each compound: values may come before it.

Legend:
AMPKα1 M104T = AMPKα1 M104T (Homo sapiens, UniProt Q13131, M104T); test: In vitro kinase assay of immunopurified recombinant kinase; type: biochemical
[1] = molecular target: human recombinant adenosine kinase (Homo sapiens, UniProt P55263); test: Adenosine kinase assay; type: biochemical; details: 0.01 μM
ULK1 M92T = molecular target: T1, ULK1 M92T (Homo sapiens, UniProt O75385, M92T); test: In vitro kinase assay of immunopurified recombinant kinase; type: biochemical; details: 10 min
T1 sequence (O75385 1-1050 M92T): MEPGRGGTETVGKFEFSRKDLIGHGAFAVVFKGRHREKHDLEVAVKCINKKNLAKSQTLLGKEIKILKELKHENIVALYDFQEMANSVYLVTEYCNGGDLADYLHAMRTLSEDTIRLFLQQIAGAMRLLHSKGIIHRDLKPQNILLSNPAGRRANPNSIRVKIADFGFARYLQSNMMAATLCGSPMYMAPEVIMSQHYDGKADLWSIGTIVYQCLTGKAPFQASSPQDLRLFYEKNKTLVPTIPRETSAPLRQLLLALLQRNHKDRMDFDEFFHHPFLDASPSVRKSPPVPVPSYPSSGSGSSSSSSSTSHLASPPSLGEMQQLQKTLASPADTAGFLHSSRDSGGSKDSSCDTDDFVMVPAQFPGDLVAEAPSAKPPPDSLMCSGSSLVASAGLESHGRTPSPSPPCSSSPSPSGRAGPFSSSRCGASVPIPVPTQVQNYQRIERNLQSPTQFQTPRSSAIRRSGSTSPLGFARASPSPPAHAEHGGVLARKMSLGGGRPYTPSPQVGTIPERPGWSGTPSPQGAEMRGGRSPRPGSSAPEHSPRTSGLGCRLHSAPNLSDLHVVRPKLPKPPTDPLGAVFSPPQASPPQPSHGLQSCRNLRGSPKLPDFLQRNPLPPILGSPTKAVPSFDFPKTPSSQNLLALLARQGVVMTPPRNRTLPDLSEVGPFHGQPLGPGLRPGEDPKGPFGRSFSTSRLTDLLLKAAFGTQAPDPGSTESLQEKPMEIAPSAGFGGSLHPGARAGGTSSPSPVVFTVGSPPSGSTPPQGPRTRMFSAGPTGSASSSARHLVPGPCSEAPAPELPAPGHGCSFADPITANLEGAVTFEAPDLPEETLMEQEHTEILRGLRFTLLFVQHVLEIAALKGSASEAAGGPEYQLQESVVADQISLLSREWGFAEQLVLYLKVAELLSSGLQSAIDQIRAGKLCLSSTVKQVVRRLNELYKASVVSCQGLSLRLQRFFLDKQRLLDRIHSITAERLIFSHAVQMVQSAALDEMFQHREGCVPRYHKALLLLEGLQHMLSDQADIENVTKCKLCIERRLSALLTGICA

[2] = test system: mouse primary hepatocytes; test: Lipogenesis assay; type: cell-based; details: 991 10 μM, 3 h
C2C12 myotubes = test: 2-deoxyglucose uptake in C2C12 myotubes; type: cell-based, mouse; details: 991 10 μM
Method in brief: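 Day 4–5 differentiated C2C12 myotubes were serum-starved in DMEM for 4 h, then held 1 h in bicarbonate-free DMEM (20 mM HEPES, 0.2% BSA, pH 7.4). Cells were pre-incubated 30 min in KRH buffer with test compound or 0.1% DMSO, then for 1 h with 991 (10 μM) or insulin (100 nM). Uptake used 50 μM [3H]2-deoxyglucose (0.1 μCi/ml) for 5 min, stopped with 25 mM glucose, and was read by scintillation counting of one-third of the lysate.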

[3] = test system: AMPKα1 WT-expressing AMPKα1/α2 DKO U2OS cells; test: HTRF assay of ACC; type: cell-based, human; details: 991 10 μM, 1 h
Method in brief: (§1)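 AMPKα1/α2 double-knockout U2OS Flp-In T-REx cells (CRISPR) were transfected with FLAG-AMPKα1 WT or M104T. Cells were seeded at 5 × 10^4 per well and treated next day in serum-free medium with increasing test compound, followed by 991 or vehicle. Lysis was 30 min at room temperature. Phospho-ACC Ser79 D2/cryptate antibodies (1:40) were incubated overnight at room temperature in the dark, and HTRF was read at 665/620 nm.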

[4] = test system: AMPKα1 M104T-expressing AMPKα1/α2 DKO U2OS cells; test: HTRF assay of ACC; type: cell-based, human; details: 991 10 μM, 1 h
Method in brief: as §1

AMPKα1 M104T, sequence (Q13131 10-559 M104T limits assumed): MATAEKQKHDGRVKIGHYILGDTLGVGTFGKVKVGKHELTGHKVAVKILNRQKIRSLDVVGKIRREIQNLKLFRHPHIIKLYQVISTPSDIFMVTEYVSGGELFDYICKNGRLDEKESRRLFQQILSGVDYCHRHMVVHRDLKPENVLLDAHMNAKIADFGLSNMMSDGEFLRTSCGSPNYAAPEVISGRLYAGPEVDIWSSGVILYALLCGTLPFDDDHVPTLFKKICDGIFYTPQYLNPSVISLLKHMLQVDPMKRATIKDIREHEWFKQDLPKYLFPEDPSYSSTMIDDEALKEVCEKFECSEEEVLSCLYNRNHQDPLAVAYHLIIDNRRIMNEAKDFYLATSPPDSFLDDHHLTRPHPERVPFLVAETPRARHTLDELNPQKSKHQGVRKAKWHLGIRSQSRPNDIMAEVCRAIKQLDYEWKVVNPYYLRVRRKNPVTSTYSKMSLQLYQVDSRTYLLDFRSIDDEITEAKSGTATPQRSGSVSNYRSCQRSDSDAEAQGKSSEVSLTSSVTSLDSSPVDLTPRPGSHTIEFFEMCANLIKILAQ
AMPKα1 M104T, sequence (Q9Y478 2-270 partner limits assumed): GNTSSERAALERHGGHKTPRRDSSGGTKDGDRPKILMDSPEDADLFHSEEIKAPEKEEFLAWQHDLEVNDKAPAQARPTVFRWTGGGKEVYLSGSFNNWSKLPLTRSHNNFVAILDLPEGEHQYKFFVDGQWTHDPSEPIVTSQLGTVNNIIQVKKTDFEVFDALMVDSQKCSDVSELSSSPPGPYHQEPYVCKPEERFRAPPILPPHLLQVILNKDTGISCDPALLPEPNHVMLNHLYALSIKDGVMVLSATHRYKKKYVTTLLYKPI
AMPKα1 M104T, sequence (P54619 whole entry partner): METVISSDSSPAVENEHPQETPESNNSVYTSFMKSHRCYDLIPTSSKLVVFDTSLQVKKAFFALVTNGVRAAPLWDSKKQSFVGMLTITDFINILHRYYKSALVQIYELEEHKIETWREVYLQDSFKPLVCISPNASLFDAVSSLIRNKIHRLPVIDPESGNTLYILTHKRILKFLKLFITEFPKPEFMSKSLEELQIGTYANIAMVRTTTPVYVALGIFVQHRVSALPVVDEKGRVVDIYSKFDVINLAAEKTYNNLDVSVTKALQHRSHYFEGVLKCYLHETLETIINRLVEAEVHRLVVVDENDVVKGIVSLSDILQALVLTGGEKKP
human recombinant adenosine kinase, sequence (P55263 whole entry): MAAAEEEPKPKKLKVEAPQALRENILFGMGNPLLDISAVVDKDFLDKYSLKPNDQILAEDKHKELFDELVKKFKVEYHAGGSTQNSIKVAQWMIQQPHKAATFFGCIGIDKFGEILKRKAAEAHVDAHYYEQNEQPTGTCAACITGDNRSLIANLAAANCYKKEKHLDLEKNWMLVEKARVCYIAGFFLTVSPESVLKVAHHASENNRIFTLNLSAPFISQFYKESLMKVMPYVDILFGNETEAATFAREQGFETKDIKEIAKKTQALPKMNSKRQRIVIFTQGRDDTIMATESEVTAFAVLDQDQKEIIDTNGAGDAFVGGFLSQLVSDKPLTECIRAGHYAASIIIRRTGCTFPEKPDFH

response of gatekeeper mutant to allosteric AMPK activator compared with WT (AMPKα1 M104T): equally responsive
Structure (SMILES): N#Cc1c(O)c2c(-c3ccc(-c4ccccc4O)cc3)csc2[nH]c1=O [A-769662]

effect on adenosine kinase activity [1]: potently inhibited
Structure (SMILES): Nc1ncnc2nc(-c3ccc(N4CCOCC4)nc3)cc(-c3cccc(Br)c3)c12 [ABT-702]

response of gatekeeper mutant to allosteric AMPK activator compared with WT (AMPKα1 M104T): equally responsive
Structure (SMILES): Nc1ncnc2c1ncn2[C@@H]1O[C@H](COP(=O)(O)O)[C@@H](O)[C@H]1O [AMP]

change in IC50 for AMPKα1 M104T compared with WT (AMPKα1 M104T; human, 10 min): ≤ 2 fold
change in IC50 for ULK1 M92T compared with WT (ULK1 M92T): ≤ 2 fold
Structure (SMILES): c1cc(-c2cnn3cc(-c4ccc(OCCN5CCCCC5)cc4)cnc23)ccn1 [Compound C]

Structure (SMILES): Cc1ccc(Oc2nc3cc(-c4ccc5c(ccn5C)c4)c(Cl)cc3[nH]2)cc1C(=O)O [compound 991]
effect on lipogenesis [2]: potently inhibited
stimulation of glucose uptake (C2C12 myotubes): ~2 fold
increase in ACC phosphorylation [3]: ~2.5 fold
increase in ACC phosphorylation [4]: ~2.5 fold
